Source: ChEMBL document CHEMBL1158351, “Studies on chemical structure modification and biology of a natural product, gambogic acid (I): Synthesis and biological evaluation of oxidized analogues of gambogic acid” (Eur J Med Chem, 2009)
Activity calls are given as the source filed them. No cut-off for these calls is given here.

Columns and labels:
A549 = assay: Cytotoxicity against human A549 cells after 48 hrs by MTT assay; format: functional, cell-based; conditions: A549, 48 h
Outline: (§1)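 Cells in RPMI-1640 with 10% heat-inactivated calf serum, penicillin/streptomycin, 5% CO2, 37 °C. Seeded at 5×10³ per well and exposed to six concentrations of 0.01–1000 for 48 h. Then 0.5% MTT for 4 h at 37 °C, formazan dissolved in DMSO, absorbance read at 570 nm. Inhibition calculated as (1 − treated/control absorbance)×100. IC50 is the concentration giving 50% inhibition; mean ± SD of three observations.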

BGC-823 = assay: Cytotoxicity against human BGC823 cells after 48 hrs by MTT assay; format: functional, cell-based; conditions: BGC-823, 48 h; outline: as §1
SK-OV-3 = assay: Cytotoxicity against human SKOV3 cells after 48 hrs by MTT assay; format: functional, cell-based; conditions: SK-OV-3, 48 h; outline: as §1
HT-29 = assay: Cytotoxicity against human HT-29 cells after 48 hrs by MTT assay; format: functional, cell-based; conditions: HT-29, 48 h; outline: as §1
Bel-7402 = assay: Cytotoxicity against human Bel7402 cells after 48 hrs by MTT assay; format: functional, cell-based; conditions: Bel-7402, 48 h; outline: as §1
HepG2 [1] = assay: Induction of apoptosis in human HepG2 cells assessed as ratio of Bcl-2 to Bax protein expression at 2 uM after 20 hrs by SDS-PAGE; format: functional
Outline: (§2)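 HepG2 cells treated for 20 h, then lysed in Tris-Cl pH 6.8 buffer with 4% SDS, 20% glycerol, 200 mM β-mercaptoethanol, PMSF and aprotinin. Protein measured by Bradford at 595 nm and resolved on 10% SDS-PAGE, then transferred to PVDF membrane. Probed overnight at 4 °C with anti-Bcl-2, anti-Bax and anti-actin primaries, then 1 h with IRDye800 secondaries. Bcl-2/Bax ratio derived from band quantitation.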

HepG2 [2] = assay: Induction of apoptosis in human HepG2 cells assessed as ratio of Bcl-2 to Bax protein expression at 6 uM after 20 hrs by SDS-PAGE; format: functional; outline: as §2
HepG2 [3] = assay: Induction of apoptosis in human HepG2 cells assessed early apoptotic cells at 1 uM after 20 hrs using FITC-conjugated annexin V and propidium iodide staining by FACS analysis; format: functional
Outline: (§3)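 HepG2 cells in flasks treated for 20 h, then 1×10⁶ cells harvested, washed and resuspended in PBS. Stained with FITC-Annexin V and PI kit per kit instructions and analysed by flow cytometry. Quadrants: Annexin−/PI− viable, Annexin+/PI− early apoptotic, upper right necrotic/late apoptotic.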

HepG2 [4] = assay: Induction of apoptosis in human HepG2 cells assessed late apoptotic cells at 1 uM after 20 hrs using FITC-conjugated annexin V and propidium iodide staining by FACS analysis; format: functional; outline: as §3
HepG2 [5] = assay: Induction of apoptosis in human HepG2 cells assessed nonviable necrotic cells at 1 uM after 20 hrs using FITC-conjugated annexin V and propidium iodide staining by FACS analysis; format: functional; outline: as §3
HepG2 [6] = assay: Induction of apoptosis in human HepG2 cells assessed viable cells at 1 uM after 20 hrs using FITC-conjugated annexin V and propidium iodide staining by FACS analysis; format: functional; outline: as §3
HepG2 [7] = assay: Induction of apoptosis in human HepG2 cells assessed early apoptotic cells at 2 uM after 20 hrs using FITC-conjugated annexin V and propidium iodide staining by FACS analysis; format: functional; outline: as §3
HepG2 [8] = assay: Induction of apoptosis in human HepG2 cells assessed late apoptotic cells at 2 uM after 20 hrs using FITC-conjugated annexin V and propidium iodide staining by FACS analysis; format: functional; outline: as §3
HepG2 [9] = assay: Induction of apoptosis in human HepG2 cells assessed nonviable necrotic cells at 2 uM after 20 hrs using FITC-conjugated annexin V and propidium iodide staining by FACS analysis; format: functional; outline: as §3
HepG2 [10] = assay: Induction of apoptosis in human HepG2 cells assessed viable cells at 2 uM after 20 hrs using FITC-conjugated annexin V and propidium iodide staining by FACS analysis; format: functional; outline: as §3
HepG2 [11] = assay: Induction of apoptosis in human HepG2 cells assessed early apoptotic cells at 6 uM after 20 hrs using FITC-conjugated annexin V and propidium iodide staining by FACS analysis; format: functional; outline: as §3
HepG2 [12] = assay: Induction of apoptosis in human HepG2 cells assessed late apoptotic cells at 6 uM after 20 hrs using FITC-conjugated annexin V and propidium iodide staining by FACS analysis; format: functional; outline: as §3
HepG2 [13] = assay: Induction of apoptosis in human HepG2 cells assessed nonviable necrotic cells at 6 uM after 20 hrs using FITC-conjugated annexin V and propidium iodide staining by FACS analysis; format: functional; outline: as §3
HepG2 [14] = assay: Induction of apoptosis in human HepG2 cells assessed viable cells at 6 uM after 20 hrs using FITC-conjugated annexin V and propidium iodide staining by FACS analysis; format: functional; outline: as §3
HepG2 [15] = assay: Induction of apoptosis in human HepG2 cells assessed as inhibition of cell viability after 24 hrs by MTT assay; format: functional, cell-based
Outline: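 Medium then removed and MTT added; after 4 h the supernatant was discarded and DMSO added. Absorbance read at 570 nm. Mean ± SD, n = 3; IC50 calculated from the concentration–response.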

HepG2 [16] = assay: Induction of apoptosis in human HepG2 cells assessed as morphological changes at 1 uM after 20 hrs using DAPI staining by fluorescence microscopy; format: functional, cell-based
Outline: (§4)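 Mid-log HepG2 cultures in RPMI-1640 treated for 20 h, then morphology checked by inverted light microscopy. Floating and attached cells collected with EDTA/trypsin, fixed in ice-cold 4% paraformaldehyde for 20 min, and permeabilized with 0.3% Triton X-100. Stained with DAPI and viewed by fluorescence microscopy at 340 nm excitation.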

HepG2 [17] = assay: Induction of apoptosis in human HepG2 cells assessed as morphological changes at 2 uM after 20 hrs using DAPI staining by fluorescence microscopy; format: functional, cell-based; outline: as §4
HepG2 [18] = assay: Induction of apoptosis in human HepG2 cells assessed as morphological changes at 3 uM after 20 hrs using DAPI staining by fluorescence microscopy; format: functional, cell-based; outline: as §4
HepG2 [19] = assay: Induction of early apoptosis in human HepG2 cells assessed as presence of congregated chromatin and nucleolus pyknosis at 1 uM after 18 hrs using AOEB staining by fluorescence microscopy; format: functional, cell-based
Outline: (§5)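 HepG2 cells treated for 18 h, fixed in 4% paraformaldehyde for 20 min, and permeabilized in 0.1% Triton for 20 min. Stained with acridine orange/ethidium bromide in PBS for 5 min. Viewed by fluorescence microscopy at 490 nm excitation. Green AO with condensed chromatin scored as early apoptotic; uniform red EB scored as dead.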

HepG2 [20] = assay: Induction of early apoptosis in human HepG2 cells assessed as presence of congregated chromatin and nucleolus pyknosis at 2 uM after 18 hrs using AOEB staining by fluorescence microscopy; format: functional, cell-based; outline: as §5
HepG2 [21] = assay: Induction of early apoptosis in human HepG2 cells assessed as presence of congregated chromatin and nucleolus pyknosis at 3 uM after 18 hrs using AOEB staining by fluorescence microscopy; format: functional, cell-based; outline: as §5
HepG2 [22] = assay: Induction of apoptosis in human HepG2 cells assessed as decrease in Bcl-2 protein expression at 1 uM after 20 hrs by SDS-PAGE; format: functional, cell-based; outline: as §2
HepG2 [23] = assay: Induction of apoptosis in human HepG2 cells assessed as decrease in Bcl-2 protein expression at 2 uM after 20 hrs by SDS-PAGE; format: functional, cell-based; outline: as §2
HepG2 [24] = assay: Induction of apoptosis in human HepG2 cells assessed as decrease in Bcl-2 protein expression at 6 uM after 20 hrs by SDS-PAGE; format: functional, cell-based; outline: as §2
HepG2 [25] = assay: Induction of apoptosis in human HepG2 cells assessed as ratio of Bcl-2 to Bax protein expression at 1 uM after 20 hrs by SDS-PAGE; format: functional; outline: as §2

With `COC(=O)/C(C)=C\C[C@@]12OC(C)(C)[C@@H]3C[C@@H](C=C4C(=O)c5c(OC)c6c(c(CC=C(C)C)c5O[C@]431)O[C@](C)(CCC1OC1(C)C)C=C6)C2=O` (stereo partly specified) the IC50 (A549) was 1480 nM, the IC50 (BGC-823) was 750 nM and the IC50 (SK-OV-3) was 640 nM. For the same molecule, the IC50 (HT-29) was 2190 nM and the IC50 (Bel-7402) was 1400 nM.
Work on `CC(C)=CCC[C@]1(C)C=Cc2c(O)c3c(c(CC=C(C)C)c2O1)O[C@]12C(=C[C@@H]4C[C@H]1C(C)(C)O[C@@]2(C/C=C(/C)C(=O)O)C4=O)C3=O` [GAMBOGIC ACID] yielded an IC50 (A549) of 5810 nM, an IC50 (BGC-823) of 4510 nM and an IC50 (SK-OV-3) of 3060 nM. For the same molecule, the IC50 (HT-29) was 5610 nM and the IC50 (Bel-7402) was 3310 nM.
`COC(=O)/C(C)=C\C[C@@]12OC(C)(C)[C@@H]3C[C@@H](C=C4C(=O)c5c(OC)c6c(c(CC=C(C)C)c5O[C@]431)O[C@](C)(CC/C=C(\C)CO)C=C6)C2=O` gave a Ratio (HepG2 [1]) of 0.478, a Ratio (HepG2 [2]) of 0.251 and an Activity (HepG2 [3]) of 4%. For the same molecule, the Activity (HepG2 [4]) was 3.5%, the Activity (HepG2 [5]) was 0.2% and the Activity (HepG2 [6]) was 92.3%. For the same molecule, the Activity (HepG2 [7]) was 5%, the Activity (HepG2 [8]) was 2.5% and the Activity (HepG2 [9]) was 0.2%. For the same molecule, the Activity (HepG2 [10]) was 92.3%, the Activity (HepG2 [11]) was 12.9% and the Activity (HepG2 [12]) was 13.5%. For the same molecule, the Activity (HepG2 [13]) was 0.9%, the Activity (HepG2 [14]) was 72.7% and the IC50 (A549) was 4380 nM. For the same molecule, the IC50 (BGC-823) was 840 nM, the IC50 (SK-OV-3) was 1280 nM and the IC50 (HT-29) was 890 nM. The IC50 (Bel-7402) was 960 nM, the Activity (HepG2 [15]) was “Dose-dependent effect” and the IC50 (HepG2 [15]; HepG2, 24 h) was 2350 nM. The Activity (HepG2 [16]) was “Active”, the Activity (HepG2 [17]) was “Active” and the Activity (HepG2 [18]) was “Active”. For the same molecule, the Activity (HepG2 [19]) was “Active”, the Activity (HepG2 [20]) was “Active” and the Activity (HepG2 [21]) was “Active”. For the same molecule, the Activity (HepG2 [22]) was “Active”, the Activity (HepG2 [23]) was “Active” and the Activity (HepG2 [24]) was “Active”. It also gave a Ratio (HepG2 [25]) of 0.476.
`C/C(=C/C[C@@]12OC(C)(C)[C@@H]3C[C@@H](C=C4C(=O)c5c(O)c6c(c(C/C=C(\C)CO)c5O[C@]431)O[C@](C)(CC/C=C(\C)C=O)C=C6)C2=O)C(=O)O` showed an IC50 (A549) of 20500 nM, an IC50 (BGC-823) of 6750 nM and an IC50 (SK-OV-3) of 1840 nM. For the same molecule, the IC50 (HT-29) was 2080 nM and the IC50 (Bel-7402) was 15000 nM.
`COC(=O)/C(C)=C\C[C@@]12OC(C)(C)[C@@H]3C[C@@H](C=C4C(=O)c5c(OC)c6c(c(CC7OC7(C)C)c5O[C@]431)O[C@](C)(CCC1OC1(C)C)C=C6)C2=O` (stereo partly specified) showed an IC50 (A549) of 3610 nM, an IC50 (BGC-823) of 3210 nM and an IC50 (SK-OV-3) of 1800 nM. The IC50 (HT-29) was 1860 nM and the IC50 (Bel-7402) was 1660 nM.
`COC(=O)/C(C)=C\C[C@@]12OC(C)(C)[C@@H]3C[C@@H](C=C4C(=O)c5c(OC)c6c(c(CC=C(C)C)c5O[C@]431)O[C@](C)(CC[C@@H](O)C(C)(C)O)C=C6)C2=O` showed an IC50 (A549) of over 100000 nM, an IC50 (BGC-823) of over 100000 nM and an IC50 (SK-OV-3) of over 100000 nM. The IC50 (HT-29) was over 100000 nM and the IC50 (Bel-7402) was over 100000 nM.
